From ChEMBL document CHEMBL3259591, “Three new cembranoid-type diterpenes from Red Sea soft coral Sarcophyton glaucum: isolation and antiproliferative activity against HepG2 cells” (Eur J Med Chem, 2014)

Experiments:
HepG2 [1] = test: Cytotoxicity against human HepG2 cells after 96 hrs by […]; type: functional, cell-based; details: HepG2, 96 h
Method in brief: (§1)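 Cells seeded at 10 × 10^3/well and held 24 h at 37 °C, 5% CO2. Serum-free RPMI-1640 then added with sample at final 1000, 500, 200, 100, 50, 20, 10 µg/mL (DMSO ≤1% v/v). Incubated 96 h, then rinsed and fixed in 3.7% formaldehyde in saline for ≥20 min. IC50 taken as 50% loss of monolayer, from a straight-line fit of dose-response data.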

MCF7 = test: Cytotoxicity against human MCF7 cells after 96 hrs by […]; type: functional, cell-based; details: MCF7, 96 h; method in brief: as §1
A549 = test: Cytotoxicity against human A549 cells after 96 hrs by […]; type: functional, cell-based; details: A549, 96 h; method in brief: as §1
PC-3 [2] = test: Cytotoxicity against human PC3 cells after 96 hrs […]; type: functional, cell-based; details: PC-3, 96 h; method in brief: as §1
Vero = test: Cytotoxicity against african green monkey Vero cells after 96 hrs […]; type: cell-based; details: chlorocebus sabaeus; method in brief: as §1
PC-3 [3] = test: Cell cycle arrest in human PC3 cells assessed as reduction in cells at S-phase after 24 hrs by flow cytometry (reference value: 32.12 +/- 0.9%); type: functional; set-up: scale not given: the % may be the effect or the level left
PC-3 [4] = test: Cell cycle arrest in human PC3 cells assessed as increase in cells at G0/G1-phase after 24 hrs by flow cytometry (reference value: 49.80 +/- 0.6%); type: functional
PC-3 [5] = test: Induction of apoptosis in human PC3 cells assessed as increase in caspase-3 concentration by colorimetric assay relative to untreated control; type: functional
PC-3 [6] = test: Induction of apoptosis in human PC3 cells assessed as viable cells after 24 hrs using annexin V/propidium iodide double staining by flow cytometry (reference value: 99.60 %); type: functional
PC-3 [7] = test: Induction of apoptosis in human PC3 cells assessed as early apoptotic cells after 24 hrs using annexin V/propidium iodide double staining by flow cytometry (reference value: 0.00 %); type: functional
PC-3 [8] = test: Induction of apoptosis in human PC3 cells assessed as late apoptotic cells after 24 hrs using annexin V/propidium iodide double staining by flow cytometry (reference value: 0.03 %); type: functional
PC-3 [9] = test: Induction of apoptosis in human PC3 cells assessed as necrotic cells after 24 hrs using annexin V/propidium iodide double staining by flow cytometry (reference value: 0.640.36 %); type: functional
HepG2 [10] = test: Cell cycle arrest in human HepG2 cells assessed as increase in cells at G0/G1-phase after 24 hrs by flow cytometry (reference value: 44.74 +/- 0.6%); type: functional
HepG2 [11] = test: Cell cycle arrest in human HepG2 cells assessed as reduction in cells at S-phase after 24 hrs by flow cytometry (reference value: 43.65 +/- 1.1%); type: functional; set-up: scale not given: the % may be the effect or the level left
HepG2 [12] = test: Induction of apoptosis in human HepG2 cells assessed as increase in caspase-3 concentration by colorimetric assay relative to untreated control; type: functional
HepG2 [13] = test: Induction of apoptosis in human HepG2 cells assessed as viable cells after 24 hrs using annexin V/propidium iodide double staining by flow cytometry (reference value: 99.35 %); type: functional
HepG2 [14] = test: Induction of apoptosis in human HepG2 cells assessed as early apoptotic cells after 24 hrs using annexin V/propidium iodide double staining by flow cytometry (reference value: 0.00 %); type: functional
HepG2 [15] = test: Induction of apoptosis in human HepG2 cells assessed as late apoptotic cells after 24 hrs using annexin V/propidium iodide double staining by flow cytometry (reference value: 0.01 %); type: functional
HepG2 [16] = test: Induction of apoptosis in human HepG2 cells assessed as necrotic cells after 24 hrs using annexin V/propidium iodide double staining by flow cytometry (reference value: 0.64 %); type: functional

Row | SMILES | IC50 (HepG2 [1]) | IC50 (MCF7) | IC50 (A549) | IC50 (PC-3 [2]) | Activity (Vero) | Activity (PC-3 [3]) | Activity (PC-3 [4]) | fold change (FC) (PC-3 [5]) | Activity (PC-3 [6]) | Activity (PC-3 [7]) | Activity (PC-3 [8]) | Activity (PC-3 [9]) | Activity (HepG2 [10]) | Activity (HepG2 [11]) | fold change (FC) (HepG2 [12]) | Activity (HepG2 [13]) | Activity (HepG2 [14]) | Activity (HepG2 [15]) | Activity (HepG2 [16])
1 | C=C1CC[C@@H]2[C@H]([C@@H]3[C@H](C)CC[C@H]13)C2(C)C | 20 µM | 20 µM | 98.4 µM | 9.3 µM | Non-toxic | 23.29% | 64.83% | 2.1 | 91.85% | 1.63% | 2.18% | 4.34% |  |  |  |  |  |  | 
2 | C/C1=C/C2OC(C)(CCCC/C(C)=C\CC1)C(O)C2C(C)C (stereo not drawn) | 20 µM |  | 197 µM | 31.5 µM | Non-toxic |  |  |  |  |  |  |  | 53.57% | 8.33% | 2.6 | 93.61% | 1.22% | 2.18% | 2.99%
3 | CC1=C2CC[C@H]3O[C@]3(C)CC/C(C)=C\CC/C(C)=C/[C@H]2OC1=O | 20 µM | 29 µM | 201 µM | 112 µM | Non-toxic |  |  |  |  |  |  |  | 51.9% | 7.11% | 2 | 93.93% | 1.23% | 1.76% | 3.08%
4 | COc1cccc2c1C(=O)c1c(O)c3c(c(O)c1C2=O)C[C@@](O)(C(=O)CO)C[C@@H]3O[C@H]1C[C@H](N)[C@H](O)[C@H](C)O1 [DOXORUBICIN] | 0.48 µM |  |  | 0.5 µM | Non-toxic |  |  |  |  |  |  |  |  |  |  |  |  |  | 
5 | CC1=C2CC[C@@H]3O[C@]3(C)CC/C(C)=C/CC/C(C)=C/[C@@H]2OC1=O | 94 µM | 25 µM | 73.8 µM | 216 µM | Non-toxic |  |  |  |  |  |  |  |  |  |  |  |  |  | 
